Measurements taken from ChEMBL document CHEMBL1275385, “Discovery and biological evaluation of potent, selective, orally bioavailable, pyrazine-based blockers of the Na(v)1.8 sodium channel with efficacy in a model of neuropathic pain” (Bioorg Med Chem, 2010).
≈ marks a conversion by molar mass, not a printed value. Calls of active or inactive are those of the source.

Assays:
[1] = target: Sodium channel protein type 10 subunit alpha (Mus musculus, UniProt Q6QIY3); experiment: Inhibition of mouse NaV1.8 expressed in HEK293 cells by isotopic efflux assay; type: cell-based
Chain of Sodium channel protein type 10 subunit alpha (Mus musculus, UniProt Q6QIY3) (Q6QIY3 whole entry): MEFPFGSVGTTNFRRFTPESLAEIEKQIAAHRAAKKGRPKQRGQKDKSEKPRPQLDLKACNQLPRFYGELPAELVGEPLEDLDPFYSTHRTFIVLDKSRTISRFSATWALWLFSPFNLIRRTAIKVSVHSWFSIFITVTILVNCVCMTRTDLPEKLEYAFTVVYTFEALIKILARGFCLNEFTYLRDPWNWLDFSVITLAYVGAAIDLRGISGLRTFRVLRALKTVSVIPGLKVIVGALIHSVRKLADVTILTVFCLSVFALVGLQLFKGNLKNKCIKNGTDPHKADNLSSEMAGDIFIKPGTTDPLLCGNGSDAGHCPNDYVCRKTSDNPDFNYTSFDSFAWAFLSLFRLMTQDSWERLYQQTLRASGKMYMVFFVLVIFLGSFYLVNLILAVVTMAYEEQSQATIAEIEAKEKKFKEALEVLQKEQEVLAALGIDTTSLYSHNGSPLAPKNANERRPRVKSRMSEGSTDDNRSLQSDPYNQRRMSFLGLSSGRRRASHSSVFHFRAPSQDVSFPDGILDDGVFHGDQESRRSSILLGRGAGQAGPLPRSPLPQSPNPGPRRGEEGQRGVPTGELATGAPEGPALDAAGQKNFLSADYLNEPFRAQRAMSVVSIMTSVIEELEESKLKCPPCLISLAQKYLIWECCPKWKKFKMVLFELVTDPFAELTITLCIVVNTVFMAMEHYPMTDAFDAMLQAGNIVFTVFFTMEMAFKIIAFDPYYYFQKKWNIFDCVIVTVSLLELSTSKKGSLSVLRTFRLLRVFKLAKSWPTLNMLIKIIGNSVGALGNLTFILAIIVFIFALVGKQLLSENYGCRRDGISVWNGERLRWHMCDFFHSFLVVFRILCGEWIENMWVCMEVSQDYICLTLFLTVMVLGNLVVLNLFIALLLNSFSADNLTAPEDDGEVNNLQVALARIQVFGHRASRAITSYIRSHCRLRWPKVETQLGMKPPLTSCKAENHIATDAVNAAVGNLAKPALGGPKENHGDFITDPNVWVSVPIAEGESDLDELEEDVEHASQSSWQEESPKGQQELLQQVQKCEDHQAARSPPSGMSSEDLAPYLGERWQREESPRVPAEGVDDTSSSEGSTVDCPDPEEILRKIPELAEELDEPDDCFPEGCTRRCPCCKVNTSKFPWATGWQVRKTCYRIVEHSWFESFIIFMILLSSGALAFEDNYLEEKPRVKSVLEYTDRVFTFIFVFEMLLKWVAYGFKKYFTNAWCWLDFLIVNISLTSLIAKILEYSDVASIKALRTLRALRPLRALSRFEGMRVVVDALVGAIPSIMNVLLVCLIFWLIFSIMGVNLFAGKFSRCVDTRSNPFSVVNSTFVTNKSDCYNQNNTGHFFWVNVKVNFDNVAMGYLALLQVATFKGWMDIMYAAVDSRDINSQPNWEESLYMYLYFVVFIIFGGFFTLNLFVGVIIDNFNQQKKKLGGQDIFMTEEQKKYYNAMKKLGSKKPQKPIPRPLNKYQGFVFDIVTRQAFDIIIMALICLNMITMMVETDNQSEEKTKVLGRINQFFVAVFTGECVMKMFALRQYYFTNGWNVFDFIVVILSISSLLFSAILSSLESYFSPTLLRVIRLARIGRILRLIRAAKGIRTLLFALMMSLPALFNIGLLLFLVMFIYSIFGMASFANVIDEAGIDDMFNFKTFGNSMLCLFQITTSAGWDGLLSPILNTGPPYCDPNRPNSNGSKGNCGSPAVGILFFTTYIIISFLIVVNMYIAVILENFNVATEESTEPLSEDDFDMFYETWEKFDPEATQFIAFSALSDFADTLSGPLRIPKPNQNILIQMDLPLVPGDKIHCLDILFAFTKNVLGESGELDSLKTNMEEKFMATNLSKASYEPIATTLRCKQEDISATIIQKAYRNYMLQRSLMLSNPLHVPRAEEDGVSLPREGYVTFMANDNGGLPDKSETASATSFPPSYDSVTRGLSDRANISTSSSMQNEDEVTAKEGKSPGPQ
Procedure, shortened: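 HEK293 cells stably expressing mouse Nav1.8 were loaded overnight with radiotracer, then stimulated. Efflux was read at a single time point on the linear part of the efflux curve. % inhibition = (1 − [test − reference blocker]/[control − reference blocker]) × 100. Eight-point concentration–response curves run in duplicate gave the IC50.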

[2] = target: T1, Sodium channel protein type 2 subunit alpha (Homo sapiens, UniProt Q99250); experiment: Inhibition of human recombinant NaV1.2 at 3 uM by electrophysiology
Procedure, shortened: (§1)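 Whole-cell voltage clamp of HEK-293 cells expressing recombinant human Nav1.2. Membrane potential was held at the V1/2 of steady-state inactivation, −60 mV. Compounds came from 10 mM DMSO stocks, diluted in extracellular solution (final DMSO <0.1%) and perfused at 1–2 mL/min at room temperature (21–25 °C). Tested at 1–3 concentrations with 2–6 measurements each; estimates averaged. Single-point data given as % inhibition at 3 µM.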

[3] = Aqueous solubility of the compound; type: physicochemical; conditions: buffer
[4] = target: Sodium channel protein type 10 subunit alpha (Rattus norvegicus, UniProt Q62968); experiment: Inhibition of tetrodotoxin-resistant NaV1.8 in rat dorsal root ganglion neurons at holding potential -100 mV by whole-cell patch clamp electrophysiology assay; type: tissue-based
[5] = target: Sodium channel protein type 10 subunit alpha (Homo sapiens, UniProt Q9Y5Y9); experiment: Inhibition of human recombinant NaV1.8 expressed in HEK293 cells by conventional voltage clamp electrophysiology assay; type: cell-based
Chain of Sodium channel protein type 10 subunit alpha (Homo sapiens, UniProt Q9Y5Y9) (Q9Y5Y9 whole entry, the tested form may be a part): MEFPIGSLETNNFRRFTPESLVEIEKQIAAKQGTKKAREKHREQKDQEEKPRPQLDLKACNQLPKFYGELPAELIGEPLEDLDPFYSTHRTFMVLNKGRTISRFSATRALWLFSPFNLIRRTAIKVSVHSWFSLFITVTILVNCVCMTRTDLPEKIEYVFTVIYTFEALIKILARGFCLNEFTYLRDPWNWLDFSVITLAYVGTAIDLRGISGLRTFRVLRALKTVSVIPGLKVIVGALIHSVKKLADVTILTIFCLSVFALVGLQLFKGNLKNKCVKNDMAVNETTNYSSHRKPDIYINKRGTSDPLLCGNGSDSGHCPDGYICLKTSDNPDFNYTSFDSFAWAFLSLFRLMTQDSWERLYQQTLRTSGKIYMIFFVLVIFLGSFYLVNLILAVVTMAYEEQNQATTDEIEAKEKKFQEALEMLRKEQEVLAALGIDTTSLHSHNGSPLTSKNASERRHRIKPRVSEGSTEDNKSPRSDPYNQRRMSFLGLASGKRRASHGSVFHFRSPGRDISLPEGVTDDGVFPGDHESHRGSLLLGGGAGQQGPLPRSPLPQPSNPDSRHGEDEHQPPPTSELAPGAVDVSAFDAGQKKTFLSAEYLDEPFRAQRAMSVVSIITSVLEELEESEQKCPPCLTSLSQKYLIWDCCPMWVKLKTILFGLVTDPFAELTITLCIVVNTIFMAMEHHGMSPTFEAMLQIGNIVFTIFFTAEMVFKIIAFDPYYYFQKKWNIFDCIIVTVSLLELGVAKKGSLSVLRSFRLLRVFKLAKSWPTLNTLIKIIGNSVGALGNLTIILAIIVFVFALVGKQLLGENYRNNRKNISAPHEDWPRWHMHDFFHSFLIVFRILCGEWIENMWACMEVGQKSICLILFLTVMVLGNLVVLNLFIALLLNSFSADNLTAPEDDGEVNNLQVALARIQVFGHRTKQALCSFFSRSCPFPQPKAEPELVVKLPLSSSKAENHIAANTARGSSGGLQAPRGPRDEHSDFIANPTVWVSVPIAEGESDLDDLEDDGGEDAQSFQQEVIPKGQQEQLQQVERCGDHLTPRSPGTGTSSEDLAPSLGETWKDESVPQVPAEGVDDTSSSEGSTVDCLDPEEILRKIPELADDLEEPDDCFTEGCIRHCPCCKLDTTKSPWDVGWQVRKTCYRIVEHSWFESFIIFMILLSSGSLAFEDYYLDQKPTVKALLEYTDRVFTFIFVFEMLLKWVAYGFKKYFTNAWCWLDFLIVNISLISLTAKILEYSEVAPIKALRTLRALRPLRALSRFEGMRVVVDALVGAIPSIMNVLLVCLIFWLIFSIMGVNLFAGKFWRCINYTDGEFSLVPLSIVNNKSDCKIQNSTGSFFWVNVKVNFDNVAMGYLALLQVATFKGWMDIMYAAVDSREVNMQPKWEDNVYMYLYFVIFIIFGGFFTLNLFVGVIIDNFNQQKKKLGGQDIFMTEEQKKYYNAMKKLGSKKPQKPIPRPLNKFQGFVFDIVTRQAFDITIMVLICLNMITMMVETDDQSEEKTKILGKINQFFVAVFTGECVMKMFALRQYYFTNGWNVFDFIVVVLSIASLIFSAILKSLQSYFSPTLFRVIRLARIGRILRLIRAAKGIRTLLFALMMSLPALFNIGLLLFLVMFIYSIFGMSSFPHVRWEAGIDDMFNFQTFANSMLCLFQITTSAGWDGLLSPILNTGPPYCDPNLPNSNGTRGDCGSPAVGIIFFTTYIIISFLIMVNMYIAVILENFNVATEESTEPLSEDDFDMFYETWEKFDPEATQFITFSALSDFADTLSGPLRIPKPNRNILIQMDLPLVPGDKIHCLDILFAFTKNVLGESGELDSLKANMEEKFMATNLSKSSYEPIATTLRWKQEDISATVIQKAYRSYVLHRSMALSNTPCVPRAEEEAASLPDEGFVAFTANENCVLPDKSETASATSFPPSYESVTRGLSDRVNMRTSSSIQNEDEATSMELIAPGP
Procedure, shortened: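 HEK-293 cells stably expressing human Nav1.8 were recorded by conventional whole-cell voltage clamp with the holding potential at the inactivation V1/2, −40 mV. DMSO stocks (10 mM) were diluted into extracellular solution (final DMSO <0.1%) and gravity-perfused at 1–2 mL/min at 21–25 °C. Each compound was run at 1–3 concentrations with 2–6 measurements each; estimates averaged.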

[6] = target: T1, Sodium channel protein type 2 subunit alpha; experiment: Inhibition of human recombinant NaV1.2 by electrophysiology; procedure, shortened: as §1
Homo sapiens = species on record: Homo sapiens; experiment: Selectivity ratio of IC50 for human NAv1.8 to IC50 for human Nav1.2
Procedure, shortened: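 Ratio of the IC50 values from whole-cell voltage clamp of human Nav1.8 (held at −40 mV) and human Nav1.2 (held at −60 mV), both expressed in HEK-293 cells. Each channel was held at its inactivation V1/2.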

[7] = Selectivity ratio of IC50 for human NaV1.8 to IC50 for human Nav1.2
Rattus norvegicus [8] = experiment: Analgesic activity in po dosed Sprague-Dawley rat L5/L6 spinal nerve injury Chung model of neuropathic pain assessed as reduction of von Frey hair-induced paw withdrawal threshold administered 60 mins before von Frey hair challenge; type: functional
Procedure, shortened: (§2)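 Rats with L5/L6 spinal nerve ligation (Kim and Chung method) dosed orally at 10, 30 or 100 mg/kg, 60 min before von Frey testing of paw withdrawal threshold on the injured and contralateral sides. At least six animals per group, compared with vehicle-treated animals; mean ± SEM, ANOVA with post-hoc tests (P <0.05). ED50 estimated by least-squares linear regression.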

[9] = Clearance in rat microsomes; type: ADME, Liver, Microsome
[10] = Oral bioavailability in rat at 3 mg/kg; type: ADME, organism-based; conditions: in vivo
Procedure, shortened: (§3)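 Rat pharmacokinetics (n = 3) after a single 3 mg/kg iv or po dose. Plasma clearance, Vss, half-life and oral bioavailability were derived from plasma exposure.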

[11] = Half life in rat at 3 mg/kg, po; type: ADME, organism-based; parameters: dose 3 mg/kg, route oral; conditions: in vivo; procedure, shortened: as §3
[12] = Half life in rat at 3 mg/kg, iv; type: ADME, organism-based; parameters: dose 3 mg/kg, route intravenous; conditions: in vivo; procedure, shortened: as §3
[13] = Cmax in rat at 3 mg/kg, po; type: ADME, organism-based; parameters: dose 3 mg/kg, route oral; conditions: in vivo
[14] = Volume of distribution at steady state in rat at 3 mg/kg, iv; type: ADME, organism-based; parameters: dose 3 mg/kg, route intravenous; conditions: in vivo, read-out: Vdss; procedure, shortened: as §3
Plasma = experiment: Plasma protein binding in rat; type: ADME, cell-free
[15] = target: Beta-2 adrenergic receptor (Homo sapiens) (UniProt P07550); experiment: Inhibition of human adrenergic beta2 receptor at 10 uM
Chain of Beta-2 adrenergic receptor (Homo sapiens) (P07550 whole entry, looked up): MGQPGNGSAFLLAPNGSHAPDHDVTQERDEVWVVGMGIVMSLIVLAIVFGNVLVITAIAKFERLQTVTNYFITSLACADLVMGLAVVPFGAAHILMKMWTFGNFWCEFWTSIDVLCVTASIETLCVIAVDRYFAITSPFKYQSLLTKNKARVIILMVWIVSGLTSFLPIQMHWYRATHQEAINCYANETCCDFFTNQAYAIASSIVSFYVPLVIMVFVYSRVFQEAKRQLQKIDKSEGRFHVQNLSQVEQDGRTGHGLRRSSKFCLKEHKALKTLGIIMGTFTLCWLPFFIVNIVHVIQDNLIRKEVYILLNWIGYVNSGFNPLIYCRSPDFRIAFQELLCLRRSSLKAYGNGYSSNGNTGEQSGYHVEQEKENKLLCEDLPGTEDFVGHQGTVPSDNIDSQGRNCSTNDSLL

[16] = Inhibition of BZD receptor at 10 uM
[17] = target: Substance-P receptor (Homo sapiens) (UniProt P25103); experiment: Inhibition of human NK1 receptor at 10 uM
Chain of Substance-P receptor (Homo sapiens) (P25103 whole entry): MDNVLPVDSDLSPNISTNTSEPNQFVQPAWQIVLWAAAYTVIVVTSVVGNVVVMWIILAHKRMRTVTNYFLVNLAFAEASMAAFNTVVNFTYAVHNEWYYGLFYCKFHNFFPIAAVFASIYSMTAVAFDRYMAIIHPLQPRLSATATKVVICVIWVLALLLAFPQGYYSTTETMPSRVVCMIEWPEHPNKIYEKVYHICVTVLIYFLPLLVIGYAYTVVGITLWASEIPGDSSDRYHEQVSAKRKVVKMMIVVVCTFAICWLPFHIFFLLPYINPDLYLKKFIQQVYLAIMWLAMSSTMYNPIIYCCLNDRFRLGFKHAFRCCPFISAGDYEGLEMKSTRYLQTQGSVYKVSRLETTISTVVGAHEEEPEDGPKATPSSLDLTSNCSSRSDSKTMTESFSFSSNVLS

[18] = Selectivity ratio of IC50 for tetrodotoxin-resistant NaV1.8 in rat dorsal root ganglion neurons to IC50 for human Nav1.2; type: tissue-based
Procedure, shortened: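 Ratio of the IC50 for native TTX-resistant current in dissociated rat DRG neurons (held at V1/2, −40 mV) to the IC50 for recombinant human Nav1.2 in HEK-293 cells (held at −60 mV).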

Rattus norvegicus [19] = experiment: Analgesic activity in Sprague-Dawley rat L5/L6 spinal nerve injury Chung model of neuropathic pain assessed as reduction of von Frey hair-induced paw withdrawal threshold at 100 mg/kg, po administered 60 mins before von Frey hair challenge; type: functional; procedure, shortened: as §2

IC50 [1] [nM] | solubility [3] [µg/mL] | IC50 [5] [nM] | IC50 [6] [nM] | CL [9] [µL/min] | Structure (SMILES) | IC50 [4] [nM] | also measured
58 | < 0.1 |  |  |  | Cc1cc(C)cc(NC(=O)c2cncc(-c3ccc(OC(F)(F)F)cc3)n2)c1 |  | inhibition [2]: 93%
9400 | 0.35 (≈ 1.07 µM) | 150 | 1000 |  | Cc1ccccc1CNC(=O)c1cncc(-c2ccc(C#N)cc2)n1 | 450 | 
2680 | < 0.1 | 19 | 1000 |  | O=C(NCCc1ccc(Cl)cc1)c1cncc(-c2ccc(Cl)cc2)n1 | 360 | Ratio IC50 (Homo sapiens): 53; Ratio IC50 [7]: 53
480 | > 50 | 19 | 1500 |  | O=C(NCc1cccnc1N1CCOCC1)c1cncc(-c2ccc(OC(F)(F)F)cc2)n1 | 85 | Activity (Rattus norvegicus [8]): Dose-dependent effect; ED50 (Rattus norvegicus [8]): 78 mg/kg; clearance [9]: 98 µL/min; Ratio IC50 (Homo sapiens): 79; bioavailability [10]: 18.2%; half-life [11]: 1.6 h; half-life [12]: 1.9 h; Cmax [13]: 150 ng/mL; Vd [14]: 3.3 L/kg; Activity (Plasma): 93.2%; inhibition [15]: > 60%; inhibition [16]: > 60%; inhibition [17]: > 60%
 | < 0.1 |  |  | 140 | COc1cc(NC(=O)c2ccc(-c3ccc(Cl)cc3)o2)cc(OC)c1 |  | 
4140 |  | 320 |  |  | O=C(NCc1ccncc1N1CCOCC1)c1cncc(-c2ccc(Cl)cc2)n1 |  | 
18000 |  |  |  |  | O=C(Nc1cccnc1)c1cncc(-c2ccc(Cl)cc2)n1 |  | 
1340 | < 0.1 | 27 |  |  | Cc1ccccc1CNC(=O)c1cncc(-c2ccc(Cl)cc2)n1 | 110 | inhibition [2]: 2%
490 | < 0.1 | 3 | 5000 | 83 | Cc1cc(C)cc(NC(=O)c2cncc(-c3ccc(Cl)cc3)n2)c1 | 52 | Ratio IC50 (Homo sapiens): > 1000; Ratio IC50 [18]: > 1600
470 | 0.03 (≈ 0.0914 µM) | 8 | 1600 | 140 | Cc1cc(C)cc(NC(=O)c2cncc(-c3ccc(C#N)cc3)n2)c1 | 84 | inhibition in vivo at 100 mg/kg (Rattus norvegicus [19]): < 20%; bioavailability [10]: 0%; half-life [12]: 1.6 h; Vd [14]: 5.1 L/kg; Activity (Plasma): 55.2%; inhibition [15]: inactive; inhibition [16]: inactive; inhibition [17]: inactive
1070 | < 0.1 | 6 | 6200 |  | COc1cc(NC(=O)c2cncc(-c3ccc(Cl)cc3)n2)cc(OC)c1 | 190 | Ratio IC50 (Homo sapiens): > 1000
56 | < 0.1 | 2 | 360 |  | CCOc1ccc(-c2cncc(C(=O)Nc3cc(C)cc(C)c3)n2)cc1 | 12 | 
960 | < 0.1 | 6 | 8200 |  | Cc1cccc(NC(=O)c2cncc(-c3ccc(Cl)cc3)n2)c1 | 280 | Ratio IC50 (Homo sapiens): > 1000
29100 |  |  |  |  | O=C(NCc1cnccc1N1CCOCC1)c1cncc(-c2ccc(Cl)cc2)n1 |  | 
650 | < 0.1 | 1 | 1000 |  | CCOc1ccc(-c2cncc(C(=O)Nc3cccc(C)c3)n2)cc1 | 68 | 
240 |  | 18 | 1200 |  | Cc1ccccc1CNC(=O)c1cncc(-c2ccc(OC(F)(F)F)cc2)n1 | 170 | 
110 | 0.14 (≈ 0.403 µM) | 2 | 470 | 630 | CCOc1ccc(-c2cncc(C(=O)NCc3ccccc3C)n2)cc1 | 19 | 
11000 | 1 (≈ 3.08 µM) |  |  |  | O=C(NCc1cccnc1)c1cncc(-c2ccc(Cl)cc2)n1 |  | 
210 | 0.65 (≈ 1.65 µM) | 30 | 1000 |  | O=C(NCc1cccnc1N1CCCC1)c1cncc(-c2ccc(Cl)cc2)n1 | 550 | 
2500 | 2.7 (≈ 6.59 µM) | 37 |  | 410 | O=C(NCc1cccnc1N1CCOCC1)c1cncc(-c2ccc(Cl)cc2)n1 | 280 | inhibition [2]: 11%
66 | < 0.1 | 5 | 2200 |  | Cc1cccc(NC(=O)c2cncc(-c3ccc(OC(F)(F)F)cc3)n2)c1 | 16 | 
1030 |  | 99 | 3900 | 143 | O=C(NCc1cccnc1Cl)c1cncc(-c2ccc(OC(F)(F)F)cc2)n1 | 90 | 
730 | 0.08 (≈ 0.223 µM) | 49 | 9100 | 120 | CC(C)Oc1cccc(NC(=O)c2cncc(-c3ccc(C#N)cc3)n2)c1 | 130 | 
